Measurements gathered from unrelated publications.
Each line is one published result; the experiments were not run side by side.
Read-out: metabolic stability
Host: rat
Sample: liver microsomes

| Compound | setting | half-life [min] |
| --- | --- | --- |
| O=C(Nc1ccc(OC(F)(F)Cl)cc1)c1cnc(N2CC[C@@H](O)C2)c(-c2ccn[nH]2)c1 | 1 µM, pH 7.4 | 179 |
| CCN(CC)Cc1ccc2cc(COC(=O)Nc3ccc(C(=O)NO)cc3)ccc2c1 | pH 7.4 | 92.9 |
| N#Cc1ccc(C[C@H](Nc2nnc(-c3ccc(F)cc3)s2)C(=O)N2CCc3ccccc32)cc1 | 10 µM, pH 7.4 | 19.3 |
| O=C1c2ccccc2C(=O)N1CCCN1CCN(C(c2ccc(F)cc2)c2ccc(F)cc2)CC1 | 100 ng/mL | 3.9 |
| N#Cc1ccc(C[C@H](NC(=O)c2cc3ccc(F)cc3[nH]2)C(=O)N2CCc3ccccc32)cc1 | 10 µM, pH 7.4 | 105 |
| COc1ccccc1Cn1nc(-c2ccc(CO)o2)c2ccccc21 | 1 µM, pH 7.4 | 2 |
| N#Cc1ccc(C[C@H](Nc2c(Nc3ccc(Br)cc3)c(=O)c2=O)C(=O)N2CCc3ccccc32)cc1 | 10 µM, pH 7.4 | 38 |
| C=CCn1c(=O)c2cnc(Nc3ccc(N4CCN(C)CC4)cc3)nc2n1-c1ccc2c(n1)[C@@](O)(CC)CC2 |  | 79 |
| OCc1ccc(-c2nn(Cc3ccncc3)c3ccccc23)o1 | 1 µM, pH 7.4 | 12 |
| COc1cc(-c2cc(C(C)=O)n3ccccc23)c(OC)cc1Cn1ccnc1 | 1 µM, pH 7.4 | 94.3 |
| NCc1ccc(-c2nn(Cc3ccccc3)c3ccccc23)o1 | 1 µM, pH 7.4 | > 30 |
| N#Cc1ccc(C[C@H](Nc2ncc(-c3ccc(F)cc3)o2)C(=O)N2CCc3ccccc32)cc1 | 10 µM, pH 7.4 | 43 |
| OCc1ccc(-c2nn(Cc3ccccn3)c3cccnc23)o1 | 1 µM, pH 7.4 | > 30 |
| Cc1[nH]c(C)c(S(=O)(=O)Nc2ccc(C(F)(F)F)c(Cl)c2)c1C(=O)N(C)C |  | 5.7 |
